Test results as given in ChEMBL document CHEMBL4138177, “Design and synthesis of short amphiphilic cationic peptidomimetics based on biphenyl backbone as antibacterial agents” (Eur J Med Chem, 2018).
≈ marks a conversion by molar mass, not a printed value. Calls of active or inactive are those of the source. The calls are words filed in the database; no cut-off is given here.

Key:
Staphylococcus aureus [1] = assay: Antimicrobial activity against Staphylococcus aureus SA38 after 18 to 24 hrs by spectrophotometry based broth micro dilution assay; type: functional; conditions: read-out: MIC100
Method in brief: (§1)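 CLSI broth microdilution. Mid-log cells grown in MHB at 37 °C, shaken 120 rpm, washed three times in PBS pH 7.4, diluted in fresh MHB to a final 1–2 × 10⁵ cfu/mL. Two-fold serial dilutions from 250 down to 3.9 µM. Incubated 18–24 h at 37 °C, 120 rpm. A600 read; MIC taken as the lowest concentration giving 100% growth inhibition. Triplicate, three independent experiments.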

Escherichia coli [2] = assay: Antimicrobial activity against Escherichia coli K-12 after 18 to 24 hrs by spectrophotometry based broth micro dilution assay; type: functional; conditions: read-out: MIC100; method in brief: as §1
MRC5 [3] = assay: Cytotoxicity against human MRC5 cells after 72 hrs by Alamar blue staining-based spectrophotometric analysis; type: cell-based; conditions: for IC50: Homo sapiens, MRC5, 72 h; for Activity: human, mrc5, 72 h
Method in brief: (§2)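 MRC-5 lung fibroblasts grown in MEM with 10% FCS, 37 °C, 5% CO₂. Seeded at 2 × 10⁴ cells/well to confluence, then treated 24 h later for 72 h. Medium replaced with 10% Alamar blue for 6 h and absorbance read. Viability expressed as % of untreated cells and IC50 derived. Triplicate, three independent experiments.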

MRC5 [4] = assay: Cytotoxicity against human MRC5 cells up to 350 uM after 72 hrs by Alamar blue staining-based spectrophotometric analysis; type: cell-based; conditions: mrc5, 72 h; method in brief: as §2
Staphylococcus aureus [5] = assay: Induction of cytoplasmic membrane disruption in Staphylococcus aureus SA38 at 7.8 to 62.5 uM measured within 3 mins by diSC3-5 dye-based luminescence spectrophotometric analysis; type: functional, organism-based
Escherichia coli [6] = assay: Induction of cytoplasmic membrane disruption in Escherichia coli K-12 at 3.9 to 31.2 uM by diSC3-5 dye-based luminescence spectrophotometric analysis; type: functional, organism-based
Pseudomonas aeruginosa = assay: Antimicrobial activity against Pseudomonas aeruginosa PAO1 after 18 to 24 hrs by spectrophotometry based broth micro dilution assay; type: functional; conditions: read-out: MIC100; method in brief: as §1
Lipid bilayer [7] = assay: Binding affinity to negatively charged tethered bilayer lipid membranes assessed as increase in membrane conduction response at 0.1 to 100 uM by electrochemical impedance spectroscopic analysis
Method in brief: (§3)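 Tethered bilayer membranes formed from a mobile phase of 70% diphytanyl-glycero-phosphatidylcholine and 30% diphytanyl-diglyceride ether (3 mM in ethanol), associated for 2 min, then washed with PBS to give zwitterionic membranes. A variant mobile phase gave negatively charged membranes. Conduction and capacitance measured by AC impedance spectroscopy with Lev-Mar fitting. Triplicate.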

Lipid bilayer [8] = assay: Binding affinity to zwitterionic tethered bilayer lipid membranes assessed as increase in membrane conduction response by electrochemical impedance spectroscopic analysis; method in brief: as §3
Lipid bilayer [9] = assay: Binding affinity to negatively charged tethered bilayer lipid membranes assessed as increase in membrane capacitance changes at 0.1 to 100 uM by electrochemical impedance spectroscopic analysis; method in brief: as §3
Lipid bilayer [10] = assay: Binding affinity to zwitterionic tethered bilayer lipid membranes assessed as increase in membrane capacitance changes at 0.1 to 100 uM by electrochemical impedance spectroscopic analysis; method in brief: as §3
Lipid bilayer [11] = assay: Binding affinity to negatively charged tethered bilayer lipid membranes assessed as increase in membrane capacitance changes at 10 uM by electrochemical impedance spectroscopic analysis; method in brief: as §3
Lipid bilayer [12] = assay: Binding affinity to zwitterionic tethered bilayer lipid membranes assessed as increase in membrane capacitance changes at 10 uM by electrochemical impedance spectroscopic analysis; method in brief: as §3
Staphylococcus aureus [13] = assay: Induction of cytoplasmic membrane disruption in Staphylococcus aureus SA38 at 31.2 uM measured within 3 mins by diSC3-5 dye-based luminescence spectrophotometric analysis; type: functional, organism-based
Staphylococcus aureus [14] = assay: Antibiofilm activity against drug-resistant pre-formed Staphylococcus aureus biofilms assessed as inhibition of biomass formation at 4 times MIC; type: functional
Staphylococcus aureus [15] = assay: Antibiofilm activity against Staphylococcus aureus SA38 assessed as inhibition of biofilm formation at 250 uM after 24 hrs by crystal violet staining based assay relative to control; type: functional; conditions: SA38, 24 h
Method in brief: (§4)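 Overnight culture diluted 1:20 in LB and grown overnight at 37 °C, 150 rpm, in 96-well plates. Compounds added at 250 µM from DMSO stock; controls received equal DMSO. Incubated overnight at 37 °C, 150 rpm. Biofilm on polystyrene quantified by crystal violet staining. Triplicate, three independent experiments.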

Escherichia coli [16] = assay: Antibiofilm activity against Escherichia coli K-12 assessed as inhibition of biofilm formation at 250 uM after 24 hrs by crystal violet staining based assay relative to control; type: functional; conditions: K-12, 24 h; method in brief: as §4

N=C(N)NCCC[C@H](NC(=O)c1cccc(-c2cccc(NC(=O)[C@H](Cc3c[nH]c4ccccc34)NC(=O)[C@@H](N)Cc3ccccc3)c2)c1)C(=O)NCCNC(=N)N
MIC (Staphylococcus aureus [1]): 15.6 µM (≈ 12.3 µg/mL)
MIC (Escherichia coli [2]): 7.8 µM (≈ 6.14 µg/mL)
IC50 (MRC5 [3]): > 300 µM
Activity (MRC5 [3]): Dose-dependent effect
Activity (MRC5 [4]): Non-Toxic
Activity (Staphylococcus aureus [5]): Active
Activity (Escherichia coli [6]): Active

COC(=O)[C@H](CCCCN)NC(=O)c1cccc(-c2cccc(NC(=O)[C@H](Cc3c[nH]c4ccccc34)NC(=O)[C@@H](N)Cc3ccccc3)c2)c1
MIC (Staphylococcus aureus [1]): 31.2 µM (≈ 21.5 µg/mL)
MIC (Pseudomonas aeruginosa): 250 µM (≈ 172 µg/mL)
MIC (Escherichia coli [2]): 125 µM (≈ 86.1 µg/mL)
IC50 (MRC5 [3]): > 300 µM
Activity (MRC5 [3]): Dose-dependent effect
Activity (MRC5 [4]): Non-Toxic
Activity (Lipid bilayer [7]): inactive
Activity (Lipid bilayer [8]): Dose-dependent effect
Activity (Lipid bilayer [9]): Dose-dependent effect
Activity (Lipid bilayer [10]): Dose-dependent effect
Activity (Lipid bilayer [11]): Active
Activity (Lipid bilayer [12]): Active

NCCCC[C@H](NC(=O)c1cccc(-c2cccc(NC(=O)[C@@H](N)Cc3c[nH]c4ccccc34)c2)c1)C(=O)NCCN
MIC (Staphylococcus aureus [1]): 31.2 µM (≈ 17.8 µg/mL)
MIC (Pseudomonas aeruginosa): > 250 µM
MIC (Escherichia coli [2]): > 125 µM

COC(=O)[C@H](CCCNC(=N)N)NC(=O)c1cccc(-c2cccc(NC(=O)[C@H](Cc3c[nH]c4ccccc34)NC(=O)[C@@H](N)Cc3ccccc3)c2)c1
MIC (Staphylococcus aureus [1]): 31.2 µM (≈ 22.4 µg/mL)
MIC (Pseudomonas aeruginosa): 250 µM (≈ 179 µg/mL)
MIC (Escherichia coli [2]): 125 µM (≈ 89.6 µg/mL)
IC50 (MRC5 [3]): > 300 µM
Activity (MRC5 [3]): Dose-dependent effect
Activity (MRC5 [4]): Non-Toxic
Activity (Lipid bilayer [7]): inactive
Activity (Lipid bilayer [8]): Dose-dependent effect
Activity (Lipid bilayer [9]): Dose-dependent effect
Activity (Lipid bilayer [10]): inactive
Activity (Lipid bilayer [11]): Active
Activity (Lipid bilayer [12]): Active

NCCNC(=O)c1cccc(-c2cccc(NC(=O)[C@@H](N)Cc3c[nH]c4ccccc34)c2)c1
MIC (Staphylococcus aureus [1]): 125 µM (≈ 55.2 µg/mL)
MIC (Pseudomonas aeruginosa): > 250 µM
MIC (Escherichia coli [2]): > 125 µM

N=C(N)NCCNC(=O)[C@H](CCCCN)NC(=O)c1cccc(-c2cccc(NC(=O)[C@H](Cc3c[nH]c4ccccc34)NC(=O)[C@@H](N)Cc3ccccc3)c2)c1
MIC (Staphylococcus aureus [1]): 31.2 µM (≈ 23.7 µg/mL)
MIC (Escherichia coli [2]): 15.6 µM (≈ 11.8 µg/mL)
IC50 (MRC5 [3]): > 300 µM
Activity (MRC5 [3]): Dose-dependent effect
Activity (MRC5 [4]): Non-Toxic
Activity (Staphylococcus aureus [13]): Active

COC(=O)[C@H](CCCNC(=N)N)NC(=O)c1cccc(-c2cccc(NC(=O)[C@@H](N)Cc3c[nH]c4ccccc34)c2)c1
MIC (Staphylococcus aureus [1]): 62.5 µM (≈ 35.6 µg/mL)
MIC (Pseudomonas aeruginosa): > 250 µM
MIC (Escherichia coli [2]): > 125 µM
IC50 (MRC5 [3]): > 300 µM
Activity (MRC5 [3]): Dose-dependent effect
Activity (MRC5 [4]): Non-Toxic

N=C(N)NCCNC(=O)c1cccc(-c2cccc(NC(=O)[C@H](Cc3c[nH]c4ccccc34)NC(=O)[C@@H](N)Cc3ccccc3)c2)c1
MIC (Staphylococcus aureus [1]): 15.6 µM (≈ 9.84 µg/mL)
MIC (Pseudomonas aeruginosa): 250 µM (≈ 158 µg/mL)
MIC (Escherichia coli [2]): 31.2 µM (≈ 19.7 µg/mL)
IC50 (MRC5 [3]): > 300 µM
Activity (MRC5 [3]): Dose-dependent effect
Activity (MRC5 [4]): Non-Toxic
Activity (Lipid bilayer [7]): inactive
Activity (Lipid bilayer [8]): Dose-dependent effect
Activity (Lipid bilayer [9]): Dose-dependent effect
Activity (Lipid bilayer [10]): Dose-dependent effect
Activity (Lipid bilayer [11]): Active
Activity (Lipid bilayer [12]): Active

CC[C@H](C)[C@H](NC(=O)[C@H](CCCCN)NC(=O)[C@H](CCC(=O)O)NC(=O)[C@H](CCCCN)NC(=O)[C@H](CO)NC(=O)[C@H](CCCCN)NC(=O)[C@H](CCCNC(=N)N)NC(=O)[C@H](Cc1ccccc1)NC(=O)[C@H](Cc1ccccc1)NC(=O)[C@H](CC(=O)O)NC(=O)CNC(=O)[C@H](CC(C)C)NC(=O)[C@@H](N)CC(C)C)C(=O)NCC(=O)N[C@@H](CCCCN)C(=O)N[C@@H](CCC(=O)O)C(=O)N[C@@H](Cc1ccccc1)C(=O)N[C@@H](CCCCN)C(=O)N[C@@H](CCCNC(=N)N)C(=O)N[C@H](C(=O)N[C@H](C(=O)N[C@@H](CCC(N)=O)C(=O)N[C@@H](CCCNC(=N)N)C(=O)N[C@H](C(=O)N[C@@H](CCCCN)C(=O)N[C@@H](CC(=O)O)C(=O)N[C@@H](Cc1ccccc1)C(=O)N[C@@H](CC(C)C)C(=O)N[C@@H](CCCNC(=N)N)C(=O)N[C@@H](CC(N)=O)C(=O)N[C@@H](CC(C)C)C(=O)N[C@H](C(=O)N1CCC[C@H]1C(=O)N[C@@H](CCCNC(=N)N)C(=O)N[C@H](C(=O)N[C@@H](CCC(=O)O)C(=O)N[C@@H](CO)C(=O)O)[C@@H](C)O)C(C)C)[C@@H](C)CC)C(C)C)[C@@H](C)CC [CATHELICIDIN]
inhibition (INH) (Staphylococcus aureus [14]): 40%

NCCNC(=O)c1cccc(-c2cccc(NC(=O)[C@H](Cc3c[nH]c4ccccc34)NC(=O)[C@@H](N)Cc3ccccc3)c2)c1
MIC (Staphylococcus aureus [1]): 62.5 µM (≈ 36.8 µg/mL)
MIC (Pseudomonas aeruginosa): 250 µM (≈ 147 µg/mL)
MIC (Escherichia coli [2]): > 125 µM

N=C(N)NCCNC(=O)[C@H](Cc1c[nH]c2ccccc12)NC(=O)[C@@H](N)Cc1ccccc1
MIC (Staphylococcus aureus [1]): > 250 µM
MIC (Escherichia coli [2]): > 125 µM

N=C(N)NCCNC(=O)c1cccc(-c2cccc(N)c2)c1
MIC (Staphylococcus aureus [1]): 62.5 µM (≈ 18.6 µg/mL)
MIC (Pseudomonas aeruginosa): > 250 µM
MIC (Escherichia coli [2]): > 125 µM
Activity (Lipid bilayer [11]): inactive
Activity (Lipid bilayer [12]): inactive

COC(=O)[C@H](CCCCN)NC(=O)c1cccc(-c2cccc(NC(=O)[C@@H](N)Cc3c[nH]c4ccccc34)c2)c1
MIC (Staphylococcus aureus [1]): 31.2 µM (≈ 16.9 µg/mL)
MIC (Pseudomonas aeruginosa): > 250 µM
MIC (Escherichia coli [2]): > 125 µM

N=C(N)NCCNC(=O)c1cccc(-c2cccc(NC(=O)[C@@H](N)Cc3c[nH]c4ccccc34)c2)c1
MIC (Staphylococcus aureus [1]): 62.5 µM (≈ 30.2 µg/mL)
MIC (Pseudomonas aeruginosa): > 250 µM
MIC (Escherichia coli [2]): > 125 µM
IC50 (MRC5 [3]): > 300 µM
Activity (MRC5 [3]): Dose-dependent effect
Activity (MRC5 [4]): Non-Toxic
inhibition at 250 µM (Staphylococcus aureus [15]): 41%
inhibition at 250 µM (Escherichia coli [16]): 39%

NCCCC[C@H](NC(=O)c1cccc(-c2cccc(NC(=O)[C@H](Cc3c[nH]c4ccccc34)NC(=O)[C@@H](N)Cc3ccccc3)c2)c1)C(=O)NCCN
MIC (Staphylococcus aureus [1]): 31.2 µM (≈ 22.4 µg/mL)
MIC (Pseudomonas aeruginosa): 250 µM (≈ 179 µg/mL)
MIC (Escherichia coli [2]): 31.2 µM (≈ 22.4 µg/mL)
IC50 (MRC5 [3]): > 300 µM
Activity (MRC5 [3]): Dose-dependent effect
Activity (MRC5 [4]): Non-Toxic
Activity (Lipid bilayer [7]): inactive
Activity (Lipid bilayer [8]): Dose-dependent effect
Activity (Staphylococcus aureus [13]): Active
inhibition at 250 µM (Staphylococcus aureus [15]): 30%
inhibition at 250 µM (Escherichia coli [16]): 8%
Activity (Lipid bilayer [9]): Dose-dependent effect
Activity (Lipid bilayer [10]): Dose-dependent effect
Activity (Lipid bilayer [11]): Active
Activity (Lipid bilayer [12]): Active
